Data set [1] has as its system Staphylococcus aureus. Description: Antimicrobial activity against methicillin-resistant Staphylococcus aureus OM584 by microdilution method. Format: functional. The gist of the method: (§1)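 Broth microdilution MIC per Japan Society of Chemotherapy standard method. Cultures grown in sensitivity test broth at 37 °C to OD620 0.1, inoculum ≈10^5 CFU/mL. Twofold dilutions from DMSO stock, 500 to 0.2 µg/mL; 20 h, 37 °C, humid. MIC = lowest concentration clearly inhibiting growth by visual inspection; vancomycin standard; media, DMSO and water controls; at least duplicate.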
For orientation: Broth dilution looks for growth in wells or tubes with falling amounts of substance.

For the next data set, the system named is Mus musculus. Briefly: Acute toxicity in mouse at 100 mg/kg, ip upto 14 days. The format is organism-based. More on the design: dose 100 mg/kg, route intraperitoneal. Conditions: in vivo, 336 h. The gist of the method: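 Male mice (15–30 g), water only for 12 h beforehand; compound in 0.5% CMC given ip at doses up to 100 mg kg-1, n = 5/group; toxic symptoms observed up to 14 days.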

In the next data set the test system is Enterococcus faecium. Briefly: Antimicrobial activity against vancomycin-resistant Enterococcus faecium FN-1 by microdilution susceptibility test. Format: functional. In short, it runs like this: as §1
Data set [2] concerns Staphylococcus aureus. Briefly: Antimicrobial activity against methicillin-resistant Staphylococcus aureus at […] by disk diffusion method. Format: functional. The gist of the method:
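Overnight nutrient-broth culture (35 °C, 12–18 h) of MRSA OM584 spread on Mueller-Hinton agar; 8-mm paper discs given 10 µL of 20 mM compound in DMSO; plates incubated at 37 °C about 20 h; inhibition zones measured and scored: −, ± (0–1 mm), +1 (1–15 mm), +2 (15–20 mm), +3 (>20 mm).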
(Agar diffusion results depend on both activity and mobility in agar.)

Molecules are shown by their SMILES. Values after ≈ are worked out from the molar mass of the structure shown. Active and inactive are the calls of the source. The calls are words filed in the database; no cut-off is given here. Some results are limits rather than exact numbers.

Turning to `O=S(=O)(Nc1cc(Cl)cc(Cl)c1)c1cc(C(F)(F)F)cc(C(F)(F)F)c1`, the minimum inhibitory concentration (MIC) (in general, the lowest concentration found to suppress growth) with Staphylococcus aureus [1] came out at 0.5 µg/mL (≈ 1.14 µM); against Enterococcus faecium, 1 µg/mL (≈ 2.28 µM). Moreover, in the data set on Mus musculus, the Activity result is “Non-toxic”.
As to `Cc1ccc(S(=O)(=O)Nc2cc(C(F)(F)F)cc(C(F)(F)F)c2)cc1`, the MIC in the data set on Staphylococcus aureus [1] and in the data set with Enterococcus faecium was 62.5 µg/mL (≈ 163 µM) throughout. Further, the outcome in the data set on Staphylococcus aureus [2] was inactive.
As to `O=S(=O)(Nc1cc(F)cc(F)c1)c1cc(C(F)(F)F)cc(C(F)(F)F)c1`, the MIC against Staphylococcus aureus [1] worked out at 2 µg/mL (≈ 4.94 µM); in the data set with Enterococcus faecium, 7.8 µg/mL (≈ 19.2 µM). The Activity result with Mus musculus is on record as “Non-toxic”.
For the compound `O=S(=O)(Nc1cc(C(F)(F)F)cc(C(F)(F)F)c1)c1ccc(C(F)(F)F)cc1`, the MIC stood at 15.6 µg/mL (≈ 35.7 µM) against Staphylococcus aureus [1] and 7.8 µg/mL (≈ 17.8 µM) against Enterococcus faecium. For the same compound, the “inhibition zone (IZ)” value in the data set with Staphylococcus aureus [2] is reported as more than 20 mm.
As to `O=[N+]([O-])c1ccc(S(=O)(=O)Nc2cc(C(F)(F)F)cc(C(F)(F)F)c2)cc1`, the MIC against Staphylococcus aureus [1] is 31.3 µg/mL (≈ 75.6 µM); in the data set with Enterococcus faecium, 3.9 µg/mL (≈ 9.41 µM). Further, the “inhibition zone (IZ)” value with Staphylococcus aureus [2] is more than 20 mm.
For `Nc1ccc(S(=O)(=O)Nc2cc(C(F)(F)F)cc(C(F)(F)F)c2)cc1`, in that order: 125 µg/mL (≈ 325 µM), 62.5 µg/mL (≈ 163 µM) and 1 mm.

Values taken from ChEMBL document CHEMBL1150371, “Design and synthesis of benzenesulfonanilides active against methicillin-resistant Staphylococcus aureus and vancomycin-resistant Enterococcus” (Bioorg Med Chem, 2008).
